Key:
[1] = system: HT-29; assay: Antiproliferative activity against human HT-29 cells after 2 days by MTT assay; format: functional, cell-based; conditions: HT-29, 48 h
Summary of the method: (§1)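 Cells (5×10^3 per well) in DMEM with 10% FBS, glucose, glutamine and antibiotics were exposed to serial dilutions (stocks in DMSO) for 2 days at 37 °C, 5% CO2. MTT was added for 3 h, formazan was dissolved in DMSO and absorbance read at 490 nm. Viability was taken as % of untreated cells. IC50 was read graphically from three independent experiments.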

[2] = system: MCF7; assay: Antiproliferative activity against human MCF7 cells after 2 days by MTT assay; format: functional, cell-based; conditions: MCF7, 48 h; summary of the method: as §1
[3] = system: HeLa; assay: Antiproliferative activity against human HeLa cells after 2 days by MTT assay; format: functional, cell-based; conditions: 48 h; summary of the method: as §1
[4] = system: HEK293; assay: Antiproliferative activity against human HEK293 cells after 2 days by MTT assay; format: cell-based; conditions: HEK293, 48 h; summary of the method: as §1
[5] = system: HT-29; assay: Induction of apoptosis in human HT-29 cells assessed as viable cells at 1 nM after 48 hrs by Annexin V-FITC staining-based flow cytometric analysis (reference value: 82 +/- 1%); format: functional; conditions: HT-29, 48 h, read-out: Activity
[6] = system: HT-29; assay: Induction of apoptosis in human HT-29 cells assessed as apoptotic cells at 1 nM after 48 hrs by Annexin V-FITC staining-based flow cytometric analysis (reference value: 13 +/- 3%); format: functional
[7] = system: HT-29; assay: Induction of apoptosis in human HT-29 cells assessed as necrotic cells at 1 nM after 48 hrs by Annexin V-FITC staining-based flow cytometric analysis (reference value: 2 +/- 6%); format: functional
[8] = system: HT-29; assay: Effect on c-MYC gene expression in human HT-29 cells assessed as c-MYC level at 1 nM after 48 hrs by RT-qPCR analysis; format: functional
Summary of the method: (§2)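 HT-29 cells at 70–80% confluence were seeded at 1.5×10^5 per well and left 24 h, then treated 48 h, with DMSO as control. Total RNA was extracted and VEGF-A, c-Myc and hTERT were quantified by TaqMan qPCR, normalized to β-actin and to living cell number. Results are % expression versus control, at least three measurements.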

[9] = system: HT-29; assay: Effect on hTERT gene expression in human HT-29 cells assessed as hTERT level at 1 nM after 48 hrs by RT-qPCR analysis; format: functional; summary of the method: as §2
[10] = system: HT-29; assay: Effect on VEGF gene expression in human HT-29 cells assessed as VEGF level at 1 nM after 48 hrs by RT-qPCR analysis; format: functional; summary of the method: as §2
[11] = system: HT-29; assay: Effect on c-MYC protein expression in human HT-29 cells assessed as c-MYC level at 1 nM after 48 hrs by ELISA; format: functional
Summary of the method: (§3)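 HT-29 cells (1.5×10^5 per well, 24 h pre-culture) were treated 48 h and washed in PBS. They were lysed in Tris pH 7.4 buffer with detergents, phosphatase inhibitors, PMSF and protease inhibitors. Lysates were adjusted to 200 µg/mL protein (Bradford) and total c-Myc or VEGFR-2 was measured by sandwich ELISA kit. Values are % of DMSO control, ≥3 measurements.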

[12] = system: HT-29; assay: Effect on VEGFR2 protein expression in human HT-29 cells assessed as VEGFR2 level at 1 nM after 48 hrs by ELISA; format: functional; summary of the method: as §3
[13] = system: HT-29; assay: Effect on VEGF protein expression in human HT-29 cells assessed as secreted VEGF level in culture media at 1 nM after 48 hrs by ELISA

SMILES: COc1cc2c(c(OC)c1OC)-c1ccc(OC)c(=O)cc1[C@@H](NC(=O)Nc1ccc(-c3ccccc3)cc1)CC2
- IC50 [1]: 1.2 nM
- IC50 [2]: 1.5 nM
- IC50 [3]: 12 nM
- IC50 [4]: 1.7 nM
- viability at 0.001 µM [5]: 86%
- Activity [6]: 11%
- Activity [7]: 3%
- Activity [8]: 85%
- Activity [9]: 60%
- Activity [10]: 72%
- Activity [11]: 119%
- Activity [12]: 74%
- Activity [13]: 72%

Reference: ChEMBL document CHEMBL4229380, “Arylureas derived from colchicine: Enhancement of colchicine oncogene downregulation activity” (Eur J Med Chem, 2018)
